Assays:
Assay type in all cases: functional
Rattus norvegicus [1] = species on record: Rattus norvegicus; test: Percent formation of compound upon incubation of 15 with phenobarbit-induced rat liver microsomal fraction in oxic condition in presence of SKF-525A at a concentration of 1 mM
Outline: (§1)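 Phenobarbital-induced rat liver microsomes; inhibitors SKF-525A (in methanol) or pCMBA (in DMF) at 0–4 mM final. pCMBA preincubated 30 min before NADPH; SKF-525A incubated 15 min with microsomes and NADPH. Hypoxic samples nitrogen-purged. Substrate 2.5 mM added, 30 min at 37 °C. Ketone metabolite by HPLC at 254 nm as percent of substrate; % inhibition relative to no inhibitor. Mean of two experiments.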

Rattus norvegicus [2] = species on record: Rattus norvegicus; test: Percent formation of compound upon incubation of 15 with phenobarbit-induced rat liver microsomal fraction in oxic condition in presence of pCMBA at a concentration of 2 mM; outline: as §1
Rattus norvegicus [3] = species on record: Rattus norvegicus; test: Percent formation of compound upon incubation of 15 with phenobarbit-induced rat liver microsomal fraction in hypoxic condition in presence of pCMBA at a concentration of 1 mM; outline: as §1
Rattus norvegicus [4] = species on record: Rattus norvegicus; test: Tested for formation of compound upon incubation of compound 15 for 30 minutes with rat liver subcellular fractions in hypoxic condition in the presence of NADPH
Outline: (§2)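 Phenobarbital-induced rat liver S-9, microsomal or cytosolic fraction with 5 mM cofactor (NADPH, NADH, benzaldehyde or 2-hydroxypyrimidine) or none. Substrate 2.5 mM final, added from methanol/water 50:50. Hypoxic vials purged with nitrogen 15–20 min. 30 min at 37 °C, quenched with ice-cold methanol. Ketone metabolite by HPLC at 254 nm as percent of equimolar substrate.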

Rattus norvegicus [5] = species on record: Rattus norvegicus; test: Percent formation of compound upon incubation of 15 with phenobarbit-induced rat liver microsomal fraction in hypoxic condition in presence of pCMBA at a concentration of 0 mM; outline: as §1
Rattus norvegicus [6] = species on record: Rattus norvegicus; test: Tested for formation of compound upon incubation of compound 15 for 30 minutes with rat liver microsomal fractions in oxic condition in the presence of NADPH; outline: as §2
Homo sapiens = species on record: Homo sapiens; test: Percent formation of compound upon incubation of 15 for 60 minutes with human P450 reductase microsomes in hypoxic condition in presence of NADPH
Outline: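 Human or rat P450 reductase microsomes at 1 mg/mL protein, substrate 0.25 mM and cofactor 0.5 mM; pCMBA 2 mM where stated. Anaerobic samples purged with nitrogen 15–20 min in septum-sealed vials. 60 min at 37 °C, stopped with ice-cold methanol. Ketone metabolite quantified by HPLC (C-18, methanol/water 50:50, UV 254 nm) as percent of equimolar substrate. Mean of two experiments.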

Rattus norvegicus [7] = species on record: Rattus norvegicus; test: Percent inhibition of formation of compound upon incubation of 15 with phenobarbit-induced rat liver microsomal fraction in hypoxic condition in presence of pCMBA at a concentration of 2 mM; outline: as §1
Rattus norvegicus [8] = species on record: Rattus norvegicus; test: Percent formation of compound upon incubation of 15 with phenobarbit-induced rat liver microsomal fraction in hypoxic condition in presence of pCMBA at a concentration of 4 mM; outline: as §1
Rattus norvegicus [9] = species on record: Rattus norvegicus; test: Percent formation of compound upon incubation of 15 with phenobarbit-induced rat liver microsomal fraction in oxic condition in presence of pCMBA at a concentration of 0 mM; outline: as §1
Rattus norvegicus [10] = species on record: Rattus norvegicus; test: Tested for formation of compound upon incubation of compound 15 for 30 minutes with rat liver cystolic fractions in oxic condition in the absence of cofactor; outline: as §2
Rattus norvegicus [11] = species on record: Rattus norvegicus; test: Tested for formation of compound upon incubation of compound 15 for 30 minutes with rat liver subcellular fractions in hypoxic condition in the presence of NADH; outline: as §2
Rattus norvegicus [12] = species on record: Rattus norvegicus; test: Tested for formation of compound upon incubation of compound 15 for 30 minutes with rat liver subcellular fractions in hypoxic condition in the presence of 2-hydroxypyrimidine; outline: as §2
Rattus norvegicus [13] = species on record: Rattus norvegicus; test: Tested for formation of compound upon incubation of compound 15 for 30 minutes with uninduced rat liver S-9 fractions in hypoxic condition in the presence of NADPH
Outline: (§3)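 Uninduced rat liver S-9 (22.5 mg/mL protein, 2 mL) with 5 mM NADPH or no cofactor, substrate 2.5 mM final; hypoxic samples nitrogen-purged 15–20 min in septum-sealed vials, else aerobic; 30 min at 37 °C. Methanol quench, centrifugation, C-18 HPLC with UV 254 nm; metabolite as percent of equimolar substrate. NADPH runs three experiments, no-cofactor runs two.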

Rattus norvegicus [14] = species on record: Rattus norvegicus; test: Percent inhibition of formation of compound upon incubation of 15 with phenobarbit-induced rat liver microsomal fraction in oxic condition in presence of pCMBA at a concentration of 4 mM; outline: as §1
Rattus norvegicus [15] = species on record: Rattus norvegicus; test: Percent inhibition of formation of compound upon incubation of 15 with phenobarbit-induced rat liver microsomal fraction in hypoxic condition in presence of SKF-525A at a concentration of 1 mM; outline: as §1
Rattus norvegicus [16] = species on record: Rattus norvegicus; test: Tested for formation of compound upon incubation of compound 15 for 30 minutes with uninduced rat liver S-9 fractions in oxic condition in the absence of cofactor; outline: as §3
Rattus norvegicus [17] = species on record: Rattus norvegicus; test: Percent formation of compound upon incubation of 15 with phenobarbit-induced rat liver microsomal fraction in hypoxic condition in presence of SKF-525A at a concentration of 4 mM; outline: as §1
Rattus norvegicus [18] = species on record: Rattus norvegicus; test: Tested for formation of compound upon incubation of compound 15 for 30 minutes with uninduced rat liver S-9 fractions in hypoxic condition in the absence of cofactor; outline: as §3
Rattus norvegicus [19] = species on record: Rattus norvegicus; test: Percent formation of compound upon incubation of 15 with phenobarbit-induced rat liver microsomal fraction in oxic condition in presence of SKF-525A at a concentration of 4 mM; outline: as §1
Rattus norvegicus [20] = species on record: Rattus norvegicus; test: Tested for formation of compound upon incubation of compound 15 for 30 minutes with rat liver subcellular fractions in oxic condition in the absence of cofactor; outline: as §2
Rattus norvegicus [21] = species on record: Rattus norvegicus; test: Tested for formation of compound upon incubation of compound 15 for 30 minutes with rat liver subcellular fractions in hypoxic condition in the absence of cofactor; outline: as §2
Rattus norvegicus [22] = species on record: Rattus norvegicus; test: Percent formation of compound upon incubation of 15 with phenobarbit-induced rat liver microsomal fraction in oxic condition in presence of SKF-525A at a concentration of 0 mM; outline: as §1
Rattus norvegicus [23] = species on record: Rattus norvegicus; test: Tested for formation of compound upon incubation of compound 15 for 30 minutes with rat liver microsomal fractions in hypoxic condition in the absence of cofactor; outline: as §2
Rattus norvegicus [24] = species on record: Rattus norvegicus; test: Percent inhibition of formation of compound upon incubation of 15 with phenobarbit-induced rat liver microsomal fraction in oxic condition in presence of pCMBA at a concentration of 2 mM; outline: as §1
Rattus norvegicus [25] = species on record: Rattus norvegicus; test: Percent inhibition of formation of compound upon incubation of 15 with phenobarbit-induced rat liver microsomal fraction in oxic condition in presence of pCMBA at a concentration of 1 mM; outline: as §1
Rattus norvegicus [26] = species on record: Rattus norvegicus; test: Percent inhibition of formation of compound upon incubation of 15 with phenobarbit-induced rat liver microsomal fraction in oxic condition in presence of SKF-525A at a concentration of 4 mM; outline: as §1
Rattus norvegicus [27] = species on record: Rattus norvegicus; test: Percent inhibition of formation of compound upon incubation of 15 with phenobarbit-induced rat liver microsomal fraction in hypoxic condition in presence of pCMBA at a concentration of 1 mM; outline: as §1
Rattus norvegicus [28] = species on record: Rattus norvegicus; test: Tested for formation of compound upon incubation of compound 15 for 30 minutes with rat liver cystolic fractions in hypoxic condition in the presence of NADPH; outline: as §2
Rattus norvegicus [29] = species on record: Rattus norvegicus; test: Percent formation of compound upon incubation of 15 with phenobarbit-induced rat liver microsomal fraction in hypoxic condition in presence of pCMBA at a concentration of 2 mM; outline: as §1

Which results are given for `CCC(=O)c1ccccc1O`?
Formation (Rattus norvegicus [1]): 36.9%; Formation (Rattus norvegicus [2]): 0.5%; Formation (Rattus norvegicus [3]): 0.7%; Formation (Rattus norvegicus [4]): 88.5%; Formation (Rattus norvegicus [5]): 93.2%; Formation (Rattus norvegicus [6]): 73%; Formation (Homo sapiens): 1.7%; inhibition (Rattus norvegicus [7]): 99%; Formation (Rattus norvegicus [8]): 0.5%; Formation (Rattus norvegicus [9]): 68.8%; Formation (Rattus norvegicus [10]): 0.4%; Formation (Rattus norvegicus [11]): 28.5%; Formation (Rattus norvegicus [12]): 0.5%; Formation (Rattus norvegicus [13]): 9.4%; inhibition (Rattus norvegicus [14]): 99%; inhibition (Rattus norvegicus [15]): 23%; Formation (Rattus norvegicus [16]): 1.6%; Formation (Rattus norvegicus [17]): 45%; Formation (Rattus norvegicus [18]): 0.9%; Formation (Rattus norvegicus [19]): 26.9%; Formation (Rattus norvegicus [20]): 0.5%; Formation (Rattus norvegicus [21]): 2.2%; Formation (Rattus norvegicus [22]): 44.9%; Formation (Rattus norvegicus [23]): 0.4%; inhibition (Rattus norvegicus [24]): 99%; inhibition (Rattus norvegicus [25]): 99%; inhibition (Rattus norvegicus [26]): 40%; inhibition (Rattus norvegicus [27]): 99%; Formation (Rattus norvegicus [28]): 3.6%; Formation (Rattus norvegicus [29]): 1.2%
